Assay outcomes as filed in PubChem.
Hits are enriched below; roughly 2.3% of the tested compounds scored in any of these assays.
TRPC4 act = opens the mouse TRPC4 cation channel | Q9QUQ5 | HEK293 TRPC4beta/mu-opioid, Fluo4 calcium fluorescence; stronger effect = higher value | B-score at 10 µM | actives 0.49% (n = 310,000) | AID 2237;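 active = B-score above 5 SD of library B-scores, and initial fluorescence ratio not above library mean plus 5 SD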;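 also: positive B-score marks a calcium rise read as TRPC4 activation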
Target sequence (Q9QUQ5 whole entry, looked up): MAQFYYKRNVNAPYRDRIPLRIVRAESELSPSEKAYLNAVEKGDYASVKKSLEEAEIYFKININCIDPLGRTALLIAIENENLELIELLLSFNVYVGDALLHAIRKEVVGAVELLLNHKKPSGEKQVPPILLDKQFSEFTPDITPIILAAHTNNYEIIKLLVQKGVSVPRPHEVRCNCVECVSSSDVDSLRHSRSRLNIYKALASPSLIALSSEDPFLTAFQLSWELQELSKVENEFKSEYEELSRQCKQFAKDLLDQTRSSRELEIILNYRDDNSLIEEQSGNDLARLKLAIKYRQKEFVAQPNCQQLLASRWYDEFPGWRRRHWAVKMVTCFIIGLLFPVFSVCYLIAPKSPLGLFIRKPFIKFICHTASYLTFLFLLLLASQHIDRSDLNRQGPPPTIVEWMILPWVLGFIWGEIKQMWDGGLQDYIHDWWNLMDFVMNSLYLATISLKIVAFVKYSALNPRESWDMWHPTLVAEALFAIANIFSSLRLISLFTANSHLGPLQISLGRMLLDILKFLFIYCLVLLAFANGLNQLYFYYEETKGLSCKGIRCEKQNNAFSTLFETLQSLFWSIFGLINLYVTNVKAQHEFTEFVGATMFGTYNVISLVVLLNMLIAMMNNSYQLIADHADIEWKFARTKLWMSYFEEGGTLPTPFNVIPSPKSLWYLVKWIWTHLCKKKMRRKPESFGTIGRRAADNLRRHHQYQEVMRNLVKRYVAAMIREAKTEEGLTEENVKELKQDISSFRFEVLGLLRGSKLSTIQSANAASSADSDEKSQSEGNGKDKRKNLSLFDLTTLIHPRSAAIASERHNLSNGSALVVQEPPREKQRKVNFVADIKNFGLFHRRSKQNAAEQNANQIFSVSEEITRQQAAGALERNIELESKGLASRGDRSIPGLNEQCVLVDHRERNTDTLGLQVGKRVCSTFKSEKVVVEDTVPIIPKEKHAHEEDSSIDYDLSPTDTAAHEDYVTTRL
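Test system: HEK293 cells stably co-expressing mouse TRPC4beta and mu-opioid receptor | Schedule: Fluo4 dye loading 45 min at room temperature, 110 s recording | Measured by: Kinetic Fluo4 calcium fluorescence, 5 s baseline at 1 Hz | Evaluation: B score of integrated ratio | Controls: Buffer (low) and maximal DAMGO (high)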
TRPC4 block = inhibitors of mouse TRPC4 channel | Q9QUQ5 | HEK293 TRPC4beta/mu-opioid, DAMGO-evoked Fluo4 calcium flux; stronger effect = lower value | B-score at 10 µM | actives 0.39% (n = 300,000) | AID 2247;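 active = B-score over 3 SD under the library average, no early fluorescence shift, positive overall ratio signal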
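material = TRPC4beta/mu-opioid receptor HEK293 cell line | probe or stimulus = sequential submaximal and maximal DAMGO stimulation | compound dosing = one concentration per compound | measured by = Fluo4 Ca2+ flux fluorescence | evaluation = integrated fluorescence ratio relative to baseline, converted to per-well B score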
TRPC6 inhibitor = blocks the mouse TRPC6 cation channel; Q61143; HEK293-TRPC6, membrane potential dye, ACh-evoked depolarization; stronger effect = lower value; B-score at 10 µM; actives 1.1% (n = 310,000); AID 2553;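 active = B-score under library mean minus 3 SD, initial fluorescence not abnormally high, positive integrated signal ratio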;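 also: B-score derived from integrated fluorescence ratio over the kinetic read; more negative B-score means stronger inhibition of depolarization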
TRPC4 potent = TRPC4 (mouse) allosteric potentiation. HEK293 TRPC4beta/mu-opioid, DAMGO EC20, Fluo-4 Ca2+ flux; stronger effect = higher value. B-score at 10 µM. Q9QUQ5. actives 0.42% (n = 310,000);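 active = B-score of calcium response area above 5 SD of library B-scores, with initial fluorescence ratio within 5 SD of library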;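 also: B-score of integrated fluorescence ratio over time as area under calcium response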
TRPC6 activator = mouse TRPC6 channel activation. B-score at 10 µM. actives 0.13% (n = 310,000). AID 2550. HEK293-TRPC6 membrane potential dye fluorescence; stronger effect = higher value;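 active = B-score of the integrated fluorescence ratio above library mean plus 3 SD, and starting fluorescence ratio within library mean plus 5 SD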;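 also: higher score means more depolarization so channel activation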
* marks the source's active call; other numbers are inactive results; i = inactive.

SMILES	TRPC4 act	TRPC4 block	TRPC6 inhibitor	TRPC4 potent	TRPC6 activator
CCCN1CCC[C@@H]2Cc3[nH]ncc3C[C@H]21	i	i	i	i	i
CCOP(=O)(/C=C(\Cl)c1ccccc1)C(O)c1ccc(F)cc1 (stereo not drawn)	i	i	i	i	i
COc1ccc2c(c1O)C13CCN(C)C(C2)C1CCC(=O)C3 (stereo not drawn)	93*	i	i	i	i
CC(C)(C)C(=O)OCC12CCC(O1)C1(C)C(=O)OCC21 (stereo not drawn)	i	i	i	i	i
O=c1[nH]c(O)c(Cc2ccc3c(c2)OCO3)c(=O)[nH]1	i	i	i	i	i
COC(=O)C1=C(c2cc3ccccc3o2)C[C@@H]2CC[C@H]1N2C(=O)N1CCC(C)CC1	i	i	i	i	i
COc1ccc(C(=O)C2CCCN(CCO)C2)c(C)c1 (stereo not drawn)	51*	i	i	i	i
OC[C@@H](O)CCl	i	i	i	i	i
CCCN1CCC[C@@H]2Cc3nc(N)ncc3C[C@H]21	i	i	i	11*	i
COc1ccc(-c2nn(CCC#N)cc2C(=O)NCc2ccccc2)cc1[N+](=O)[O-]	i	i	i	i	i
Cc1ccccc1C(O)(Cc1ccccc1)C1CN2CCC1CC2 (stereo not drawn)	87*	i	i	i	i
Cc1ccsc1C(=O)C1CCCN(Cc2ccccc2O)C1 (stereo not drawn)	i	-6*	i	i	i
Cc1cc(-c2ccccc2)cc(C)[n+]1Cc1ccccc1	106*	i	i	i	i
Cc1ccsc1C(=O)C1CCCN(CCO)C1 (stereo not drawn)	i	i	i	i	i
COc1cc2c3cc1Oc1cc(ccc1O)C[C@@H]1c4c(cc(OC)c(O)c4Oc4ccc(cc4)C[C@H]3N(C)CC2)CCN1C	117*	i	i	i	i
C[N+]1(C)[C@@H]2CC[C@H]1CC(OC(=O)C(CO)c1ccccc1)C2 (stereo partly drawn)	i	i	-7.06*	i	i
O=C1NC(=O)N(c2cccc(Br)c2)C(=O)/C1=C/c1ccsc1	i	i	i	i	i
CN1CCN(c2ccc(S(C)(=O)=O)cc2[N+](=O)[O-])CC1	i	i	i	i	i
COc1cccc(O)c1CN1CCCC(C(=O)c2sccc2C)C1 (stereo not drawn)	i	-9*	i	i	i
COCc1ccc(CN2CCCC(C(=O)c3sccc3C)C2)o1 (stereo not drawn)	i	i	i	i	i
CCc1ccc(CN2CCCC(C(=O)c3sccc3C)C2)o1 (stereo not drawn)	i	-8*	i	i	i
Fc1ccc(C2NCCc3[nH]cnc32)cc1 (stereo not drawn)	60*	i	i	i	i
ClCCN1CCN(c2ccnc3cc(Cl)ccc23)CC1	i	i	i	i	i
Cc1ccc(-c2cc(-c3ccc(C)cc3)[n+](-c3ccc(C(=O)[O-])cc3)c(-c3ccc(C)cc3)c2)cc1	60*	i	i	i	i
COc1ccc(CN2CCN(C(=O)Cc3ccccc3)CC2)cc1Br	i	i	i	i	i
SMILES	TRPC4 act	TRPC4 block	TRPC6 inhibitor	TRPC4 potent	TRPC6 activator
O=c1[nH]c(=O)n(Cc2ccc(F)cc2)c(O)c1C=NCCCn1ccnc1	i	i	i	i	i
C[n+]1c(-c2ccccc2)cc(-c2ccc(Cl)cc2)cc1-c1ccccc1	i	i	i	i	i
CN1CCN(c2c(F)cc([N+](=O)[O-])c(N)c2Br)CC1	i	i	i	i	i
CN1CCc2c(C#N)c(Cl)nc(Cl)c2C1	i	i	i	i	i
CN(CCOc1ccc(C=C2C(=O)NC(=O)NC2=O)cc1)c1ccccn1	46*	-6*	i	i	i
COC(=O)C1=CCCN(C)C1	99*	i	i	i	i
COC(=O)C(=O)N1CC2(C)CNCC(C)(C1)C2=O	i	i	i	i	i
CC(C)Oc1cc(-n2c(=S)[nH]c3ccccc3c2=O)c(Cl)cc1Cl	i	i	i	12*	i
O=C(c1ccc(Cl)cc1)C1CCCN(Cc2ccc3ncccc3c2)C1 (stereo not drawn)	80*	i	i	i	i
COc1ccc(OCCOc2cccc(C=C3C(=O)NC(=O)NC3=O)c2)cc1	i	i	i	i	i
CCOC(=O)C1(CCc2ccccc2)CCN(Cc2ccc3c(c2)OCCO3)CC1	i	i	i	i	i
COP(=O)(/C=C(\Cl)c1ccccc1)/C=C(\Cl)c1ccccc1	i	i	i	i	i
Clc1ccc(NC2=NCCCS2)cc1Cl	i	i	i	i	i
CCN(CC)c1ccc(CNCCc2ccc(F)cc2)cc1	51*	i	i	i	i
CN1CC(C(=O)c2ccc(Cl)cc2)C(c2ccc(Cl)cc2Cl)C1 (stereo not drawn)	i	i	i	i	i
CN1CCN(Cc2nc3ccccc3n2C)CC1	i	i	i	11*	i
CC1CCCC(C)N1/N=C/c1c[nH]c2ccc(Br)cc12 (stereo not drawn)	i	i	i	34*	i
COc1ccc2c(C)c(CC(=O)N3C[C@H]4C[C@@H](C3)c3cccc(=O)n3C4)c(=O)oc2c1C	i	i	i	i	i
CN[C@H]1C[C@H]2O[C@@](C)([C@H]1OC)n1c3ccccc3c3c4c(c5c6ccccc6n2c5c31)C(=O)NC4	i	i	-5.76*	27*	i
CCOC(=O)C1(c2ccccc2)CCN(CCC(=O)Nc2ccccc2OC)CC1	50*	i	i	i	i
O=C(Nc1ccccc1F)OC1CN2CCC1CC2 (stereo not drawn)	i	i	i	i	i
C=CCOC(=O)C1=C(C)OC(N)=C(C#N)[C@@]12C(=O)N(CC(N)=O)c1ccccc12	i	i	i	22*	i
COc1ccc(CC2c3cc(OC)c(OC)cc3CCN2C)cc1OC (stereo not drawn)	i	i	i	i	i
CCN(CC)P(=O)(/C=C(\Cl)c1ccccc1)/C=C(\Cl)c1ccccc1	i	i	i	17*	i
O=[N+]([O-])c1ccc(C[n+]2c(-c3ccccc3)cc(-c3ccccc3)cc2-c2ccccc2)cc1	i	i	i	i	i
CC(C)c1ccccc1NC1=NCCCS1	i	i	i	i	i
